Data taken from BindingDB's records for doi:10.1021/acs.jnatprod.5b00637 (University of Eastern Piedmont, 2016).

Target: Signal transducer and activator of transcription 3 (Homo sapiens, UniProt P40763)
Assay: Inhibition of IFN gamma-induced STAT3 (unknown origin) activation in HeLa-STAT3-Luc cells after 6 hrs by luciferase reporter gene assay
Method in brief: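 HeLa-STAT3-Luc reporter cells (15 × 10⁴ cells/mL, DMEM with 10% FBS, 37 °C, 5% CO2) were preincubated with the compounds at rising concentrations, then stimulated with IFNγ for 6 h. Lysate luciferase is expressed as percent inhibition, with IFNγ-induced activity set as 100%.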

Sequence of Signal transducer and activator of transcription 3 (P40763 whole entry): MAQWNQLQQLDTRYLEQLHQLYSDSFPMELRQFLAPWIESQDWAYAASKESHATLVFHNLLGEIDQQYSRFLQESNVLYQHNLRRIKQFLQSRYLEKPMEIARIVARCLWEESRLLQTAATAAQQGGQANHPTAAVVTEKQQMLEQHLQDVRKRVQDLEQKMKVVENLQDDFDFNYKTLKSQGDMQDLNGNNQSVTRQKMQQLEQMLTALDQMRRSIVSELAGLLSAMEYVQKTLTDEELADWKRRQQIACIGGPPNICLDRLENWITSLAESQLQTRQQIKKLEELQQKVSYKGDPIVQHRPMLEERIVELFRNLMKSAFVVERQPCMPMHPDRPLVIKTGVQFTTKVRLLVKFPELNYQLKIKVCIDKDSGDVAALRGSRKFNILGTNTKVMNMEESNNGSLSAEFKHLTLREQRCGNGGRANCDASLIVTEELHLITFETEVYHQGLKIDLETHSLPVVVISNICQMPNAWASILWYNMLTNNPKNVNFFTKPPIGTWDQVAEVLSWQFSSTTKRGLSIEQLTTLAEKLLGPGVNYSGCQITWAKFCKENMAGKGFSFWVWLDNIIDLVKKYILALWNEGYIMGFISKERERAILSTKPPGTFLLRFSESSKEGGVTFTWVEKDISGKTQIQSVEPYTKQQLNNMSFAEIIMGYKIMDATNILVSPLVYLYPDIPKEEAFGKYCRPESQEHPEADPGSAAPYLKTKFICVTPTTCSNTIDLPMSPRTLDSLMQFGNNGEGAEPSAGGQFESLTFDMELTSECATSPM

- IC50: 14.2 µM
SMILES: CC(C)=CC(=O)C[C@H](C)c1ccc(C)cc1 [(+)-(S)-ar-turmerone]
